# Where “and” joins values, the source holds several entries; their conditions need not be identical. Equal entries are not always repeated.
# Tests used:
# MDA-MB-231 [1] = experiment: (§1) Inhibition of [3H]thymidine incorporation into hormone independent MDA-MB 231 human breast cancer cells at 2x10E-6M; type: functional
# Method in brief: (§2)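 MDA-MB 231 cells grown in McCoy 5a with 10% newborn calf serum and gentamycin. Replicate plates were switched to 5% serum 1 h before the run. Compounds were added in Me2SO (final 0.1%). Read-out was [3H]thymidine incorporation into TCA-precipitable material.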
# Rattus norvegicus [2] = experiment: Partial remission in DMBA-induced hormone dependent mammary carcinoma tumor bearing rats at 2 mg/kg in 9 animals; type: functional; conditions: 2 mg/kg
# Method in brief: (§3)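 Sprague-Dawley rats bearing established DMBA-induced mammary carcinomas that arose 5–10 weeks after DMBA. Dosed sc as one daily dose Monday to Thursday and a double dose on Friday. Controls got vehicle alone. Tumor area was followed over treatment.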
# Rattus norvegicus [3] = experiment: New tumor development in DMBA-induced hormone dependent mammary carcinoma in rats at 2 mg/kg; type: functional; method in brief: as §3
# [4] = molecular target: T1, Estrogen receptor (Mus musculus) (UniProt O08537+P19785); experiment: Percent inhibition in anti-uterotrophic assay in mice at 25 ug; type: functional
# Method in brief: (§4)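 Mice dosed sc on 3 consecutive days (dose per animal), together with […] estrone per animal per day. Uterus dry weight (mg)/body weight (g) × 100 was taken 24 h after the last injection, as mean ± SD of 10 animals. Significance by Wilcoxon–Mann–Whitney U test.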
# [5] = molecular target: T1, Estrogen receptor (Mus musculus); experiment: Percent inhibition in anti-uterotrophic assay in mice at 0.2 ug; type: functional; conditions: in the assay text read “at 5 ug” for “at 0.2 ug”; method in brief: as §4
# [6] = molecular target: T1, Estrogen receptor (Mus musculus); experiment: Estrogenic activity in mouse uterotrophic assay at 0.04 ug as uterus dry weight (mg)/body weight (g) *100; type: functional, tissue-based
# Method in brief: (§5)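 Mouse uterotrophic test with the compound alone given sc on 3 consecutive days (dose per animal). Uterus dry weight (mg)/body weight (g) × 100 was measured 24 h after the last injection, as mean ± SD of 10 animals. Significance by Wilcoxon–Mann–Whitney U test.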
# MDA-MB-231 [7] = experiment: Inhibition of [3H]thymidine incorporation into hormone independent MDA-MB 231 human breast cancer cells at 1x10E-5 M; type: functional; method in brief: as §2
# [8] = molecular target: T1, Estrogen receptor (Mus musculus); experiment: Estrogenic activity in mouse uterotrophic assay at 5 ug as uterus dry weight (mg)/body weight (g) *100; type: functional, tissue-based; method in brief: as §5
# [9] = molecular target: T1, Estrogen receptor (Mus musculus); experiment: Anti-estrogenic activity in mouse uterotrophic assay at 0.2 ug as uterus dry weight (mg)/body weight (g) *100; type: functional, tissue-based; conditions: in the assay text read “at 5 ug” for “at 0.2 ug”; method in brief: as §4
# [10] = molecular target: T1, Estrogen receptor (Mus musculus); experiment: Estrogenic activity in mouse uterotrophic assay at 25 ug as uterus dry weight (mg)/body weight (g) *100; type: functional, tissue-based; method in brief: as §5
# MDA-MB-231 [11] = experiment: Inhibition of [3H]thymidine incorporation into hormone independent MDA-MB 231 human breast cancer cells at 1*10^-5 M; type: functional; method in brief: as §2
# MDA-MB-231 [12] = experiment: (§6) Inhibition of [3H]thymidine incorporation into hormone independent MDA-MB 231 human breast cancer cells at 1x10E-6M; type: functional; method in brief: as §2
# Rattus norvegicus [13] = experiment: New tumor development in DMBA-induced hormone dependent mammary carcinoma in rats at 6 mg/kg; type: functional; method in brief: as §3
# MDA-MB-231 [14] = experiment: Inhibition of [3H]-thymidine incorporation into hormone independent MDA-MB 231 human breast cancer cells at 5x10E-6M; type: functional; method in brief: as §2
# Rattus norvegicus [15] = experiment: Percent complete remission of DMBA-induced hormone dependent mammary carcinoma in rats at 2 mg/kg in 9 animals; type: functional; conditions: 2 mg/kg; method in brief: as §3
# Rattus norvegicus [16] = experiment: Initial DMBA-induced hormone dependent mammary carcinoma tumors in rats at 2 mg/kg; type: functional; method in brief: as §3
# Rattus norvegicus [17] = experiment: New tumor development in DMBA-induced hormone dependent mammary carcinoma in rats at 18 mg/kg; type: functional; method in brief: as §3
# Rattus norvegicus [18] = experiment: Initial DMBA-induced hormone dependent mammary carcinoma tumors in rats at 6 mg/kg; type: functional; method in brief: as §3
# [19] = molecular target: T1, Estrogen receptor (Mus musculus); experiment: Estrogenic activity in mouse uterotrophic assay at 125 ug as uterus dry weight (mg)/body weight (g) *100; type: functional, tissue-based; method in brief: as §5
# MDA-MB-231 [20] = experiment: as §6; type: functional; method in brief: as §2; remark: listed apart in the source
# MDA-MB-231 [21] = experiment: Growth inhibition of hormone independent MDA-MB 231 human breast cancer cells at 1x10E-5 M
# [22] = molecular target: T1, Estrogen receptor (Mus musculus); experiment: Anti-estrogenic activity in mouse uterotrophic assay at 25 ug as uterus dry weight (mg)/body weight (g) *100; type: functional, tissue-based; method in brief: as §4
# MDA-MB-231 [23] = experiment: Inhibition of [3H]thymidine incorporation into hormone independent MDA-MB 231 human breast cancer cells at 5x10E-6M; type: functional; method in brief: as §2
# MDA-MB-231 [24] = experiment: Growth inhibition of hormone independent MDA-MB 231 human breast cancer cells at 5x10E-6M
# Rattus norvegicus [25] = experiment: Progressive DMBA-induced hormone dependent mammary carcinoma tumors in rats at 2 mg/kg in 9 animals; type: functional; conditions: 2 mg/kg; method in brief: as §3
# [26] = molecular target: T1, Estrogen receptor (Mus musculus); experiment: Anti-estrogenic activity in mouse uterotrophic assay at 5 ug as uterus dry weight (mg)/body weight (g) *100; type: functional, tissue-based; method in brief: as §4
# [27] = molecular target: T1, Estrogen receptor (Mus musculus); experiment: Anti-estrogenic activity in mouse uterotrophic assay at 0.04 ug as uterus dry weight (mg)/body weight (g) *100; type: functional, tissue-based; conditions: in the assay text read “at 1 ug” for “at 0.04 ug”; method in brief: as §4
# [28] = molecular target: T1, Estrogen receptor (Mus musculus); experiment: Anti-estrogenic activity in mouse uterotrophic assay at 1 ug as uterus dry weight (mg)/body weight (g) *100; type: functional, tissue-based; method in brief: as §4
# [29] = molecular target: T1, Estrogen receptor (Mus musculus); experiment: Percent inhibition in anti-uterotrophic assay in mice at 0.04 ug; type: functional; conditions: in the assay text read “at 1 ug” for “at 0.04 ug”; method in brief: as §4
# [30] = molecular target: T1, Estrogen receptor (Mus musculus); experiment: Percent inhibition in anti-uterotrophic assay in mice at 1 ug; type: functional; method in brief: as §4
# [31] = molecular target: T1, Estrogen receptor (Mus musculus); experiment: Estrogenic activity in mouse uterotrophic assay at 1 ug as uterus dry weight (mg)/body weight (g) *100; type: functional, tissue-based; method in brief: as §5
# Rattus norvegicus [32] = experiment: Initial DMBA-induced hormone dependent mammary carcinoma tumors in rats at 18 mg/kg; type: functional; method in brief: as §3
# MDA-MB-231 [33] = experiment: as §1; type: functional; method in brief: as §2; remark: listed apart in the source
# [34] = molecular target: T1, Estrogen receptor (Mus musculus); experiment: Percent inhibition in anti-uterotrophic assay in mice at 5 ug; type: functional; method in brief: as §4
# [35] = molecular target: T1, Estrogen receptor (Mus musculus); experiment: Estrogenic activity in mouse uterotrophic assay at 0.2 ug as uterus dry weight (mg)/body weight (g) *100; type: functional, tissue-based; method in brief: as §5
# Rattus norvegicus [36] = experiment: Change in body weight of DMBA-induced hormone dependent mammary carcinoma tumor bearing rats at 2 mg/kg after 7 day therapy in 9 animals; type: functional; conditions: 2 mg/kg
# T1 sequence (O08537 whole entry, looked up): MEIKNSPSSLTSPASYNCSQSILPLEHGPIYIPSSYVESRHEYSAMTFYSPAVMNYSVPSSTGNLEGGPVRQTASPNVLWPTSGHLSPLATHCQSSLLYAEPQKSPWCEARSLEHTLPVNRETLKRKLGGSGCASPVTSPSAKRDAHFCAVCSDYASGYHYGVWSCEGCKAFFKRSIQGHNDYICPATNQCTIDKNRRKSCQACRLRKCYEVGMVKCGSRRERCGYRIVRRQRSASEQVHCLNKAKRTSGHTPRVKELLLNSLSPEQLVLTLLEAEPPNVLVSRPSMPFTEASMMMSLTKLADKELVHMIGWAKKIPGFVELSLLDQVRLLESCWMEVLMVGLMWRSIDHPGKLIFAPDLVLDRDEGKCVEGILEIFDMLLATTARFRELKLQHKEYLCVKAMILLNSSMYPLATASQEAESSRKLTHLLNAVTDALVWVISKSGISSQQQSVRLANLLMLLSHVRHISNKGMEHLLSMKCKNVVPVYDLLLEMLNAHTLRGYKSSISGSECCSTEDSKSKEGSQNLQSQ
# T1 sequence (P19785 whole entry, looked up): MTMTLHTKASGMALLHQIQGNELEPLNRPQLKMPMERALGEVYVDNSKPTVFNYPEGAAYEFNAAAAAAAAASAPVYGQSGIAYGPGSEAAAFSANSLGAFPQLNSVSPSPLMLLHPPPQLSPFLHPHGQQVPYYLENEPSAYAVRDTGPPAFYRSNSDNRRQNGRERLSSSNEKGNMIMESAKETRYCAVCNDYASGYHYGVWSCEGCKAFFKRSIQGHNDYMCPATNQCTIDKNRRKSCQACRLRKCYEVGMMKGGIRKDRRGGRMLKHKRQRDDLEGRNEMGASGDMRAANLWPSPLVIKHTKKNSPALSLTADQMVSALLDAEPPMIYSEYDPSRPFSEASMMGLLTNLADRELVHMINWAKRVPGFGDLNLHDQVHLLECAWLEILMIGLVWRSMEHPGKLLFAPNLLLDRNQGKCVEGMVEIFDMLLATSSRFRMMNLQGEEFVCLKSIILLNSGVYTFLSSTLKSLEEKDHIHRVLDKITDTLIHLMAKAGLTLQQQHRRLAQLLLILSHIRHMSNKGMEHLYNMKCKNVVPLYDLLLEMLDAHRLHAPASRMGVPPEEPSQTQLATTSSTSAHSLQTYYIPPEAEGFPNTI
smiles,measurement,setting,value
CCn1c(-c2c(Cl)cc(O)cc2Cl)cc2c(Cl)cc(O)cc21,Cell no./dish x10E3,MDA-MB-231 [1],36.2 cpm/dish x10E3
same,Cell no./dish x10E5,MDA-MB-231 [1],9.38
same,T/C,MDA-MB-231 [1],88%
same,Partial remission,Rattus norvegicus [2],14% and 15% and 24%
same,New tumors,Rattus norvegicus [3],15
same,inhibition,[4],25%
same,inhibition,[5],2%
same,Effect,[6],19.8
same,Cell no./dish x10E3,MDA-MB-231 [7],6.6 cpm/dish x10E3
same,Cell no./dish x10E5,MDA-MB-231 [7],2.71
same,Effect,[8],22.2
same,Effect,[9],46.3
same,Effect,[10],45.8
same,T/C,MDA-MB-231 [11],16%
same,Cell no./dish x10E3,MDA-MB-231 [12],40.2 cpm/dish x10E3
same,Cell no./dish x10E5,MDA-MB-231 [12],11.35
same,T/C,MDA-MB-231 [12],106%
same,New tumors,Rattus norvegicus [13],4
same,Cell no./dish x10E5,MDA-MB-231 [14],5.44
same,Complete remission,Rattus norvegicus [15],43% and 62% and 56%
same,No. of tumors,Rattus norvegicus [16],22
same,New tumors,Rattus norvegicus [17],5
same,No. of tumors,Rattus norvegicus [18],22
same,Effect,[19],40.6
same,T/C,MDA-MB-231 [20],98%
same,T/C,MDA-MB-231 [21],25%
same,Effect,[22],39.3
same,T/C,MDA-MB-231 [23],14%
same,[3H]thymidine incorporation,MDA-MB-231 [23],5.8 cpm/dish x10E3
same,T/C,MDA-MB-231 [24],51%
same,Progressive tumors,Rattus norvegicus [25],24% and 15% and 16%
same,Effect,[26],46.3
same,Effect,[27],48.7
same,Effect,[28],48.7
same,inhibition,[29],-7%
same,inhibition,[30],-7%
same,Effect,[31],21.5
same,No. of tumors,Rattus norvegicus [32],20
same,T/C,MDA-MB-231 [33],88%
same,inhibition,[34],2%
same,Effect,[35],21.7
same,Change,Rattus norvegicus [36],2% and 1% and 0%

# — ChEMBL document CHEMBL1122306, “2-(Hydroxyphenyl)indoles: a new class of mammary tumor inhibiting compounds” (1983)
